The values that follow come from ChEMBL document CHEMBL1125720, “Long-acting dihydropyridine calcium antagonists. 6. Structure-activity relationships around 4-(2,3-dichlorophenyl)-3-(ethoxycarbonyl)-2-[(2-hydroxyethoxy)methyl]-5 -(methoxycarbonyl)-6-methyl-1,4-dihydropyridine” (J Med Chem, 1991).

Data set [1] can be described thus: Selectivity index calculated as the ratio of Calcium pIC50 to that of negative inotropy IC25. It is filed as functional.
Another data set is filed under the species Rattus norvegicus. Put plainly: Evaluated for the negative logarithm of the molar concentration required to block [Ca2+] induced contraction of K+ depolarized rat aorta by 50%. It is filed as functional. In short, it runs like this:
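Rat aorta depolarized with potassium, then contracted by adding calcium. Read-out is the molar concentration that inhibits the calcium-induced contraction by 50%, reported as pIC50.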

For a further data set, the species on record is Cavia porcellus. Kind of data set: Evaluated for the negative ionotropy logarithm of the molar concentration required to depress contraction in the Langendorff-perfused guinea pig heart by 25%. It counts as functional. In short, it runs like this: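 Negative inotropy measured in vitro in a Langendorff-perfused guinea pig heart. Read-out is the molar concentration that depresses contraction by 25%, reported as pIC25.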

A short description of data set [2]: Compound was evaluated for the volume of distribution to investigate its pharmacokinetic profile in dogs after intravenous administration. It is filed as ADME, organism-based, Canis lupus familiaris. The following applies: dog, in vivo, read-out: Volume of distribution.
The nature of data set [3]: Compound was evaluated for the plasma half-life to investigate its pharmacokinetic profile in dogs after intravenous administration. It is filed as ADME, organism-based, Canis lupus familiaris. The following applies: dog.
A short description of data set [4]: Compound was evaluated for the plasma clearance to investigate its pharmacokinetic profile in dogs after intravenous administration. The following applies: dog. It counts as ADME, organism-based, Canis lupus familiaris.

As a reminder, the IC50 is the concentration at which inhibition is half-maximal. Read a high IC50 as weaker potency. Take `CCO/C(O)=C1\C(COCC(C)(O)Cn2cncn2)=NC(C)=C(C(=O)OC)C1c1cccc(Cl)c1Cl` (configuration not stated): in data set [1], the Selectivity index was 3. The compound also gave an IC50 in the data set listed under Rattus norvegicus of 20 nM. The compound further returned a pIC25 in the data set listed under Cavia porcellus of 7.2.

In the case of `CCO/C(O)=C1\C(COCC(C)(O)CO)=NC(C)=C(C(=O)OC)C1c1cccc(Cl)c1Cl` (configuration not stated), the Selectivity index in data set [1] is 4. The same compound gave an IC50 in the data set filed under Rattus norvegicus of 25.1 nM. The compound further yielded a pIC25 in the data set filed under Cavia porcellus of 7.

Regarding `CCO/C(O)=C1\C(COCC(C)(O)c2ccco2)=NC(C)=C(C(=O)OC)C1c1cccc(Cl)c1Cl` (configuration not stated), the Selectivity index in data set [1] is 16. This compound showed an IC50 in the data set listed under Rattus norvegicus of 15.8 nM. For the same compound, the pIC25 in the data set listed under Cavia porcellus came to 6.6.

`CCO/C(O)=C1\C(COCC(C)(O)CSc2ncccn2)=NC(C)=C(C(=O)OC)C1c1cccc(Cl)c1Cl` (configuration not stated): in data set [1], the Selectivity index is 1.6. The IC50 in the data set filed under Rattus norvegicus was 25.1 nM. The compound further came in with a pIC25 in the data set listed under Cavia porcellus of 7.4.

Regarding `COC(=O)C1=C(C)NC(C)=C(C(=O)OC)C1c1ccccc1[N+](=O)[O-]` [NIFEDIPINE], in data set [1], the Selectivity index is 8. In addition, the pIC25 in the data set listed under Cavia porcellus was 7.5.

`CCO/C(O)=C1\C(COCC(C)(O)Cc2ccccn2)=NC(C)=C(C(=O)OC)C1c1cccc(Cl)c1Cl` (configuration not stated): in data set [1], the Selectivity index was 2. The same compound had an IC50 in the data set filed under Rattus norvegicus of 63.1 nM. In addition, the pIC25 in the data set listed under Cavia porcellus turned out to be 7.5.

Take `CCO/C(O)=C1\C(COCC(C)(C)O)=NC(C)=C(C(=O)OC)C1c1cccc(Cl)c1Cl` (configuration not stated): in data set [1], the Selectivity index is 10. The IC50 in the data set listed under Rattus norvegicus is 6.31 nM. In addition, in the data set listed under Cavia porcellus, the pIC25 came to 7.2.

In the case of `CCO/C(O)=C1\C(COCC(C)(O)Cn2ccnc2)=NC(C)=C(C(=O)OC)C1c1cccc(Cl)c1Cl` (configuration not stated), in data set [1], the Selectivity index is 1.6. The compound further gave an IC50 in the data set listed under Rattus norvegicus of 39.8 nM. This compound showed a pIC25 in the data set listed under Cavia porcellus of 7.2.

Regarding `CCO/C(O)=C1\C(COCCOC)=NC(C)=C(C(=O)OC)C1c1cccc(Cl)c1Cl` (configuration not stated), the Selectivity index in data set [1] was 30. The IC50 in the data set filed under Rattus norvegicus is 31.6 nM. For the same compound, the pIC25 in the data set filed under Cavia porcellus is listed as 6.

For `CCCOCC1=C(C(=O)OCC)C(c2cccc(Cl)c2Cl)/C(=C(\O)OC)C(C)=N1` (configuration not stated), the Selectivity index in data set [1] is 20. For the same compound, half-maximal inhibition in the data set filed under Rattus norvegicus (IC50) required 31.6 nM. The same compound came in with a pIC25 in the data set listed under Cavia porcellus of 6.2.

As for `CCO/C(O)=C1\C(COCC(O)CO)=NC(C)=C(C(=O)OC)C1c1cccc(Cl)c1Cl` (configuration not stated), the Selectivity index in data set [1] was 8. Besides, the midpoint of inhibition in the data set filed under Rattus norvegicus, the IC50, lay at 15.8 nM. The compound further had a pIC25 in the data set listed under Cavia porcellus of 6.9.

On to `CCO/C(O)=C1\C(COCC(C)O)=NC(C)=C(C(=O)OC)C1c1cccc(Cl)c1Cl` (configuration not stated), for which, in data set [1], the Selectivity index was 3. This compound had an IC50 in the data set filed under Rattus norvegicus of 15.8 nM. Further, the pIC25 in the data set filed under Cavia porcellus is listed as 7.3.

In general, half-life refers to the time in which the quantity being followed falls by half. The term clearance denotes the rate of elimination divided by the concentration. High values mean a high capacity for elimination, low ones a low capacity for elimination. `CCO/C(O)=C1\C(COCCO)=NC(C)=C(C(=O)OC)C1c1cccc(Cl)c1Cl` (configuration not stated): the Vd in data set [2] worked out at 6 L/kg. Further, the Selectivity index in data set [1] is 10. In addition, the half-life in data set [3] was 7.3 h. In the data set filed under Rattus norvegicus, this compound gave an IC50 of 3.98 nM. This compound also came in with a clearance in data set [4] of 9.6 mL/min/kg. For the same compound, the pIC25 in the data set filed under Cavia porcellus was 7.4.

`CCO/C(O)=C1\C(COCC(C)(O)CN)=NC(C)=C(C(=O)OC)C1c1cccc(Cl)c1Cl` (configuration not stated): the Selectivity index in data set [1] is 2. In the data set listed under Rattus norvegicus, the IC50 is 158 nM. Also, the pIC25 in the data set filed under Cavia porcellus was determined as 6.5.

On to `CCO/C(O)=C1\C(COCC(C)(O)CNc2ncccn2)=NC(C)=C(C(=O)OC)C1c1cccc(Cl)c1Cl` (configuration not stated), for which the Selectivity index in data set [1] is 2. For the same compound, in the data set filed under Rattus norvegicus, the IC50 is 39.8 nM. In addition, the pIC25 in the data set filed under Cavia porcellus is given as 7.1.
